A short description of data set [1]: Antitubercular activity against Mycobacterium bovis BCG ATCC 35743 active stage measured on day 8 by nitrate reductase based two-fold dilution assay. Format: functional, Mycobacterium bovis BCG str. ATCC 35743. The conditions noted are these: Mycobacterium tuberculosis variant bovis BCG, ATCC 35743, 192 h.
For data set [2], the system named is Staphylococcus aureus. Description: Growth inhibition of Staphylococcus aureus at 3 ug/ml. The data set is classed as functional. The conditions noted are these: read-out: GI. An outline of the steps: (§1)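 Screened against Gram-negative E. coli and P. aeruginosa and Gram-positive S. aureus and B. subtilis. Compound was tested at 3 µg/ml, and the read-out is percent growth inhibition.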

Data set [3] in a line: Selectivity index, ratio of GI50 for human MCF7 cells to MIC90 for Mycobacterium bovis BCG ATCC 35743 active stage. The data set is classed as toxicity, cell-based. The conditions noted are these: read-out: Selectivity Index. In outline:
(§2)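 Cytotoxicity was measured on human MCF-7, HCT116 and THP-1 cells by MTT assay, with paclitaxel as reference. GI50 is the concentration inhibiting 50% of cell growth. The selectivity index is GI50 for the given cell line divided by MIC90 for the given mycobacterial strain and stage.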

The nature of data set [4]: Antitubercular activity against Mycobacterium tuberculosis H37Ra ATCC 25177 active stage measured on day 8 by XTT reduction menadione based two-fold dilution assay. The data set is classed as functional. The conditions noted are these: ATCC 25177, 192 h. An outline of the steps: (§3)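 M. tuberculosis H37Ra ATCC 25177 was exposed to 0.7–100 μg/mL in two-fold steps (0.7, 1.5, 3.1 … 100). Active stage was read after 8 days and dormant stage after 12 days of incubation. Inhibition was read by XTT reduction menadione assay (XRMA), absorbance 470 nm. MIC90 is the concentration giving ≥90% inhibition (µg/mL).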
Background: Tetrazolium dyes change colour on reduction, which living cells bring about.

Data set [5] can be described thus: Selectivity index, ratio of GI50 for human MCF7 cells to MIC90 for Mycobacterium tuberculosis H37Ra ATCC 25177 dormant stage. The data set is classed as toxicity, cell-based. The conditions noted are these: read-out: Selectivity Index. In outline:
(§4)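 Cytotoxicity was measured on human MCF-7, HCT116 and THP-1 cells by MTT assay, with paclitaxel as reference. The selectivity index is GI50 for the given cell line divided by MIC90 for the given mycobacterial strain and stage.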

Data set [6] is described as follows: Selectivity index, ratio of GI50 for human THP1 cells to MIC90 for Mycobacterium bovis BCG ATCC 35743 dormant stage. To be noted: read-out: Selectivity Index. The data set is classed as toxicity, cell-based, THP-1. In outline:
as §4

In data set [7] the test system is Pseudomonas aeruginosa. Description: Growth inhibition of Pseudomonas aeruginosa at 30 ug/ml. Format: functional. The conditions noted are these: read-out: GI.
A short description of data set [8]: Selectivity index, ratio of GI50 for human HCT116 cells to MIC90 for Mycobacterium bovis BCG ATCC 35743 dormant stage. Format: toxicity, cell-based, HCT-116. The conditions noted are these: read-out: Selectivity Index. In outline: as §4
The subject of data set [9] is Escherichia coli. Description: Growth inhibition of Escherichia coli at 3 ug/ml. Format: functional. The conditions noted are these: read-out: GI. In outline:
as §1

Data set [10] is described as follows: Antitubercular activity against Mycobacterium tuberculosis H37Ra ATCC 25177 dormant stage measured on day 12 by XTT reduction menadione based two-fold dilution assay. The data set is classed as functional. To be noted: ATCC 25177, 288 h. An outline of the steps:
as §3

The nature of data set [11]: Cytotoxicity against human HCT116 cells by MTT assay. The data set is classed as toxicity, cell-based, HCT-116.
Data set [12] in a line: Selectivity index, ratio of GI50 for human HCT116 cells to MIC90 for Mycobacterium bovis BCG ATCC 35743 active stage. The data set is classed as toxicity, cell-based, HCT-116. The conditions noted are these: read-out: Selectivity Index. An outline of the steps:
as §2

A short description of data set [13]: Selectivity index, ratio of GI50 for human THP1 cells to MIC90 for Mycobacterium tuberculosis H37Ra ATCC 25177 dormant stage. The data set is classed as toxicity, cell-based, THP-1. The conditions noted are these: read-out: Selectivity Index. In outline:
as §4

Data set [14] deals with Bacillus subtilis. Description: Growth inhibition of Bacillus subtilis at 30 ug/ml. The data set is classed as functional. The conditions noted are these: read-out: GI.
The test system of data set [15] is Staphylococcus aureus. Description: Growth inhibition of Staphylococcus aureus at 10 ug/ml. Format: functional. The conditions noted are these: read-out: GI.
A short description of data set [16]: Selectivity index, ratio of GI50 for human MCF7 cells to MIC90 for Mycobacterium tuberculosis H37Ra ATCC 25177 active stage. The data set is classed as toxicity, cell-based. To be noted: read-out: Selectivity Index. In outline: as §2
Data set [17] in a line: Selectivity index, ratio of GI50 for human THP1 cells to MIC90 for Mycobacterium bovis BCG ATCC 35743 active stage. The data set is classed as toxicity, cell-based, THP-1. The conditions noted are these: read-out: Selectivity Index. In outline:
as §2

Data set [18] can be described thus: Selectivity index, ratio of GI50 for human THP1 cells to MIC90 for Mycobacterium tuberculosis H37Ra ATCC 25177 active stage. The conditions noted are these: read-out: Selectivity Index. Format: toxicity, cell-based, THP-1. In outline:
as §2

Data set [19] concerns Escherichia coli. Description: Growth inhibition of Escherichia coli at 10 ug/ml. The data set is classed as functional. The conditions noted are these: read-out: GI.
A short description of data set [20]: Antitubercular activity against Mycobacterium tuberculosis H37Ra ATCC 25177 active stage infected in human THP1 cells measured on day 8 by nitrate reductase assay. The data set is classed as functional, THP-1. The conditions noted are these: ATCC 25177, 192 h.
The test system of data set [21] is Pseudomonas aeruginosa. Description: Growth inhibition of Pseudomonas aeruginosa at 10 ug/ml. Format: functional. To be noted: read-out: GI.
Data set [22] can be described thus: Cytotoxicity against human MCF7 cells by MTT assay. Format: toxicity, cell-based.
Data set [23] concerns Escherichia coli. The data set can be described thus: Growth inhibition of Escherichia coli at 30 ug/ml. Format: functional. To be noted: read-out: GI.
The test system of data set [24] is Bacillus subtilis. Description: Growth inhibition of Bacillus subtilis at 3 ug/ml. Format: functional. To be noted: read-out: GI. An outline of the steps: as §1
For data set [25], the system named is Escherichia coli. Description: Antibacterial activity against Escherichia coli. Format: functional.
Data set [26] deals with Bacillus subtilis. The data set can be described thus: Antibacterial activity against Bacillus subtilis. Format: functional.
For data set [27], the system named is Bacillus subtilis. The data set can be described thus: Growth inhibition of Bacillus subtilis at 10 ug/ml. The conditions noted are these: read-out: GI. The data set is classed as functional.
A short description of data set [28]: Selectivity index, ratio of GI50 for human HCT116 cells to MIC90 for Mycobacterium tuberculosis H37Ra ATCC 25177 active stage. Format: toxicity, cell-based, HCT-116. To be noted: read-out: Selectivity Index. In outline:
as §2

In data set [29] the test system is Staphylococcus aureus. Description: Antibacterial activity against Staphylococcus aureus. Format: functional.
Data set [30] has as its system Pseudomonas aeruginosa. Description: Antibacterial activity against Pseudomonas aeruginosa. The data set is classed as functional.
Data set [31] is described as follows: Selectivity index, ratio of GI50 for human HCT116 cells to MIC90 for Mycobacterium tuberculosis H37Ra ATCC 25177 dormant stage. Format: toxicity, cell-based, HCT-116. The conditions noted are these: read-out: Selectivity Index. An outline of the steps:
as §4

Data set [32] can be described thus: Antitubercular activity against Mycobacterium tuberculosis H37Ra ATCC 25177 dormant stage infected in human THP1 cells measured on day 12 by nitrate reductase assay. The data set is classed as functional, THP-1. To be noted: ATCC 25177, 288 h.
Data set [33] can be described thus: Cytotoxicity against human THP1 cells by MTT assay. Format: toxicity, cell-based, THP-1.
Data set [34] in a line: Selectivity index, ratio of GI50 for human MCF7 cells to MIC90 for Mycobacterium bovis BCG ATCC 35743 dormant stage. Format: toxicity, cell-based. To be noted: read-out: Selectivity Index. In outline: as §4
In data set [35] the test system is Staphylococcus aureus. Description: Growth inhibition of Staphylococcus aureus at 30 ug/ml. Format: functional. The conditions noted are these: read-out: GI.
Data set [36] is described as follows: Antitubercular activity against Mycobacterium bovis BCG ATCC 35743 dormant stage measured on day 12 by nitrate reductase based two-fold dilution assay. The data set is classed as functional, Mycobacterium bovis BCG str. ATCC 35743. The conditions noted are these: Mycobacterium tuberculosis variant bovis BCG, ATCC 35743, 288 h.
In data set [37] the test system is Pseudomonas aeruginosa. The data set can be described thus: Growth inhibition of Pseudomonas aeruginosa at 3 ug/ml. The data set is classed as functional. To be noted: read-out: GI. An outline of the steps:
as §1

Data on two compounds can be found in ChEMBL document CHEMBL3872252, “New bithiazolyl hydrazones: Novel synthesis, characterization and antitubercular evaluation” (Bioorg Med Chem Lett, 2017).

Molecules are shown by their SMILES. ≈ marks a conversion by molar mass, not a printed value. Some results are limits rather than exact numbers.

As usually defined, the IC50 is the midpoint of a concentration-inhibition curve. Read a high IC50 as weaker potency in that assay. Broadly, the MIC90 is the lowest concentration that inhibits either 90% of growth or 90% of the strains tested, depending on the study. A high value points to lower susceptibility. As usually defined, the GI50 is the concentration at which growth is held to half of that of the control. Low values mean greater sensitivity of the cells, high ones lower sensitivity of the cells. As a reminder, the MIC is the least concentration at which growth counts as inhibited. A lower MIC goes with greater potency. For the compound `COc1ccc(-c2csc(N/N=C(\C)c3sc(-c4ccccc4)nc3C)n2)cc1`, the IC50 was 2.43 µg/mL (≈ 5.78 µM) in [1], 0.078 µg/mL (≈ 0.185 µM) in data set [4], 0.075 µg/mL (≈ 0.178 µM) in data set [10] and 2.82 µg/mL (≈ 6.71 µM) in data set [36]. Moreover, the MIC90 in [1] was determined as 13.5 µg/mL (≈ 32.1 µM); in [4], 6.87 µg/mL (≈ 16.3 µM); in [10], 7.15 µg/mL (≈ 17 µM); in data set [20], 12.3 µg/mL (≈ 29.3 µM); in [32], 9.38 µg/mL (≈ 22.3 µM); in data set [36], 14 µg/mL (≈ 33.3 µM). For the same compound, the inhibition of growth at 3 µg/mL in data set [2] worked out at 48.8%; in data set [9], 52.1%; in data set [24], 44.9%; in [37], 48.7%. For the same compound, the selectivity ratio was 7 in data set [3]; 14 in [5]; 7 in data set [6]; 7 in data set [8]; 7 in data set [12]; 14 in data set [13]. In addition, the selectivity ratio in data set [16] was 15; in [17], 7; in [18], 15; in [28], 15; in data set [31], 14; in data set [34] it was 7. The inhibition of growth at 30 µg/mL in data set [7] amounted to 85%; in data set [14] it was 82.5%; in data set [23] it was 84.6%; in data set [35], 83.7%. For the same compound, the GI50 in data set [11] (HCT116 cells), in data set [22] (MCF7 cells) and in data set [33] (THP1 cells) was > 100 µg/mL throughout. Besides, the GI90 in data set [11] (hct-116), in data set [22] (mcf7) and in [33] (thp-1) was > 100 µg/mL in each case. The inhibition of growth at 10 µg/mL is 69.2% in data set [15], 71.1% in [19], 69.9% in [21] and 66.8% in [27]. For the same compound, the minimum inhibitory concentration (MIC) in data set [25], in [26], in data set [29] and in data set [30] was > 30 µg/mL each time.

As to `NC[C@H]1O[C@H](O[C@H]2[C@H](O)[C@@H](O[C@H]3O[C@H](CO)[C@@H](O)[C@H](N)[C@H]3O)[C@H](N)C[C@@H]2N)[C@H](O)[C@@H](O)[C@@H]1O` [KANAMYCIN], the MIC in data set [25] is 1.62 µg/mL (≈ 3.34 µM); in data set [26] it was 1.35 µg/mL (≈ 2.79 µM); in data set [29] it was > 30 µg/mL; in [30], 0.49 µg/mL (≈ 1.01 µM).
